What was measured:
Type in all cases: functional
Details in all cases: read-out: DIZ
Xanthomonas sp. [1] = test: Antibacterial activity against Xanthomonas sp. at 12.5 ug/ml after 24 to 48 hrs by well plate diffusion method
Outline: (§1)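 Agar well diffusion: 15-20 mL agar per dish, plates dried 1 h at 37 ± 2 °C in laminar flow, then seeded. Wells cut with an agar punch, each loaded with compound dissolved in DMSO (6.25 or 12.5 μg/mL). DMSO solvent control, ciprofloxacin standard. Plates in triplicate, incubated 37 ± 2 °C for 24–48 h. Inhibition zone diameter read in mm, with SD.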

Aspergillus terreus [2] = test: Antifungal activity against Aspergillus terreus at 12.5 ug/ml after 72 hrs by well plate method
Outline: (§2)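 Sabouraud agar: peptone 10 g, glucose 40 g, agar 20 g per litre water, pH 5.7. Spore suspension made from a loopful of fungus in 3 mL normal saline and lawned on 20 mL agar per dish. Excess decanted, plates dried 1 h at 37 °C. Wells punched and loaded with compound in DMSO (6.25 or 12.5 μg/mL). DMSO control. Triplicate plates held at 25 °C for 72 h. Inhibition zone diameter measured. A. terreus strain NCIM 1325.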

Aspergillus flavus [3] = test: Antifungal activity against Aspergillus flavus at 6.25 ug/ml after 72 hrs by well plate method
Salmonella sp. [4] = test: Antibacterial activity against Salmonella sp. at 12.5 ug/ml after 24 to 48 hrs by well plate diffusion method; outline: as §1
Salmonella sp. [5] = test: Antibacterial activity against Salmonella sp. at 6.25 ug/ml after 24 to 48 hrs by well plate diffusion method; outline: as §1
Xanthomonas sp. [6] = test: Antibacterial activity against Xanthomonas sp. at 6.25 ug/ml after 24 to 48 hrs by well plate diffusion method; outline: as §1
Aspergillus terreus [7] = test: Antifungal activity against Aspergillus terreus at 6.25 ug/ml after 72 hrs by well plate method; outline: as §2
Staphylococcus aureus [8] = test: Antibacterial activity against Staphylococcus aureus at 6.25 ug/ml after 24 to 48 hrs by well plate diffusion method; outline: as §1
Penicillium sp. [9] = test: Antifungal activity against Penicillium sp. at 6.25 ug/ml after 72 hrs by well plate method
Staphylococcus aureus [10] = test: Antibacterial activity against Staphylococcus aureus at 12.5 ug/ml after 24 to 48 hrs by well plate diffusion method; outline: as §1
Aspergillus niger [11] = test: Antifungal activity against Aspergillus niger at 6.25 ug/ml after 72 hrs by well plate method
Penicillium sp. [12] = test: Antifungal activity against Penicillium sp. at 12.5 ug/ml after 72 hrs by well plate method
Aspergillus flavus [13] = test: Antifungal activity against Aspergillus flavus at 12.5 ug/ml after 72 hrs by well plate method
Escherichia coli [14] = test: Antibacterial activity against Escherichia coli at 12.5 ug/ml after 24 to 48 hrs by well plate diffusion method; outline: as §1
Aspergillus niger [15] = test: Antifungal activity against Aspergillus niger at 12.5 ug/ml after 72 hrs by well plate method
Escherichia coli [16] = test: Antibacterial activity against Escherichia coli at 6.25 ug/ml after 24 to 48 hrs by well plate diffusion method; outline: as §1

Structure (SMILES) | zone of inhibition at 12.5 µg/mL (Xanthomonas sp. [1]) | zone of inhibition at 12.5 µg/mL (Aspergillus terreus [2]) | zone of inhibition at 6.25 µg/mL (Aspergillus flavus [3]) | zone of inhibition at 12.5 µg/mL (Salmonella sp. [4]) | zone of inhibition at 6.25 µg/mL (Salmonella sp. [5]) | zone of inhibition at 6.25 µg/mL (Xanthomonas sp. [6]) | zone of inhibition at 6.25 µg/mL (Aspergillus terreus [7]) | zone of inhibition at 6.25 µg/mL (Staphylococcus aureus [8]) | zone of inhibition at 6.25 µg/mL (Penicillium sp. [9]) | zone of inhibition at 12.5 µg/mL (Staphylococcus aureus [10]) | zone of inhibition at 6.25 µg/mL (Aspergillus niger [11]) | zone of inhibition at 12.5 µg/mL (Penicillium sp. [12]) | zone of inhibition at 12.5 µg/mL (Aspergillus flavus [13]) | zone of inhibition at 12.5 µg/mL (Escherichia coli [14]) | zone of inhibition at 12.5 µg/mL (Aspergillus niger [15]) | zone of inhibition at 6.25 µg/mL (Escherichia coli [16])
Fc1ccc(-c2cc(-c3nc4ccc(Cl)cc4[nH]3)c3ccccc3n2)cc1 | 15 mm | 16 mm | 11 mm | 17 mm | 9 mm | 15 mm | 10 mm | 12 mm | 12 mm | 13 mm | 15 mm | 12 mm | 16 mm | 16 mm | 18 mm | –
Fc1ccc(-c2cc(-c3nc4ncccc4[nH]3)c3ccccc3n2)cc1 | 14 mm | 10 mm | – | 12 mm | 9 mm | 10 mm | 9 mm | 16 mm | 16 mm | 16 mm | 14 mm | 17 mm | 11 mm | 14 mm | 16 mm | 14 mm
Fc1ccc(-c2cc(-c3nc4cc(Cl)c(Cl)cc4[nH]3)c3ccccc3n2)cc1 | 22 mm | 11 mm | 10 mm | 12 mm | 11 mm | 20 mm | 10 mm | 12 mm | 12 mm | 16 mm | 10 mm | 12 mm | 10 mm | 16 mm | 12 mm | 12 mm
COc1ccc2nc(-c3cc(-c4ccc(F)cc4)nc4ccccc34)[nH]c2c1 | 14 mm | 13 mm | – | 11 mm | 10 mm | 12 mm | 12 mm | 12 mm | 16 mm | 12 mm | 10 mm | 18 mm | 10 mm | 14 mm | 12 mm | 12 mm
OC(Cn1cncn1)(Cn1cncn1)c1ccc(F)cc1F [FLUCONAZOLE] | – | 18 mm | 15 mm | – | – | – | 16 mm | – | 19 mm | – | 14 mm | 21 mm | 20 mm | – | 18 mm | –
